Values after ≈ are worked out from the molar mass of the structure shown. Active and inactive are the calls of the source. The calls are words filed in the database; no cut-off is given here.
Tests used:
Cryptococcus neoformans [1] = test: Antimicrobial activity against Cryptococcus neoformans ATCC 90113 by NCCLS method; assay type: functional, organism-based
Outline: (§1)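 Samples serially diluted in 20% DMSO/saline, tested in duplicate. Inocula set by OD630: C. albicans RPMI pH 4.5, 1·10^4 CFU/mL; C. neoformans Sabouraud dextrose, 1·10^5; MRSA cation-adjusted Mueller-Hinton pH 7.3, 5·10^5; M. intracellulare 7H9/OADC + 5% Alamar Blue pH 7.3, 2·10^6; A. fumigatus RPMI pH 7.3 + 5% Alamar Blue, 3·10^4.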

[2] = test system: Mycobacterium intracellulare; test: Antimicrobial activity against Mycobacterium intracellular ATCC 23068 by alamar blue assay; assay type: functional, organism-based
Outline: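 Samples serially diluted in 20% DMSO/saline, tested in duplicate. Inocula set by OD630: C. albicans RPMI pH 4.5, 1·10^4 CFU/mL; C. neoformans Sabouraud dextrose, 1·10^5; MRSA cation-adjusted Mueller-Hinton pH 7.3, 5·10^5; M. intracellulare 7H9/OADC + 5% Alamar Blue pH 7.3, 2·10^6; A. fumigatus RPMI pH 7.3 + 5% Alamar Blue, 3·10^4. Read at 630 nm or 544ex/590em before and after incubation.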

Plasmodium falciparum [3] = test: Antimalarial activity after 72 hrs against chloroquine-resistant Plasmodium falciparum W2 by pLDH activity; assay type: functional, organism-based; settings: W2, 72 h
Outline: (§2)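 P. falciparum-infected red cells (2% parasitemia, 2% hematocrit) in RPMI-1640 with 10% human serum and 60 μg/mL amikacin, exposed to serial sample concentrations. Gassed with 90% N2/5% O2/5% CO2, incubated 37 °C for 72 h. Parasite LDH activity read colorimetrically with Malstat reagent.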

Staphylococcus aureus [4] = test: Antimicrobial activity against methicillin-resistant Staphylococcus aureus ATCC 43300 by NCCLS method; assay type: functional, organism-based; outline: as §1
Candida albicans [5] = test: Antimicrobial activity against Candida albicans ATCC 90028 by NCCLS method; assay type: functional, organism-based; outline: as §1
[6] = Selectivity index, IC50 for african green monkey (Cercopithecus aethiops) Vero cells to IC50 for […]; assay type: functional
Outline: (§3)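 Selectivity index = IC50 against VERO cells divided by IC50 against P. falciparum (D6 or W2, respectively), each from the corresponding in-house assay.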

[7] = Selectivity index, IC50 for african green monkey (Cercopithecus aethiops) Vero cells to IC50 for chloroquine-sensitive Plasmodium falciparum D6; assay type: functional; outline: as §3
Aspergillus fumigatus [8] = test: Antimicrobial activity against Aspergillus fumigatus ATCC 90906 by alamar blue assay; assay type: functional, organism-based; outline: as §1
Plasmodium falciparum [9] = test: Antimalarial activity after 72 hrs against […] Plasmodium falciparum D6 by pLDH activity; assay type: functional, organism-based; settings: D6, 72 h; outline: as §2
Vero [10] = test: Cytotoxicity against african green monkey Vero cells at 4760 ng/mL; assay type: cell-based, Chlorocebus sabaeus
Leishmania donovani = test: Antileishmanial activity against Leishmania donovani promastigotes after 48 hrs by alamar blue assay; assay type: functional, organism-based
Aspergillus fumigatus [11] = test: Antimicrobial activity against Aspergillus fumigatus ATCC 90906 by alamar blue assay in presence of 5% human serum; assay type: functional, organism-based
Staphylococcus aureus [12] = test: Antimicrobial activity against methicillin-resistant Staphylococcus aureus ATCC 43300 by NCCLS method in presence of 5% human serum; assay type: functional, organism-based
Cryptococcus neoformans [13] = test: Antimicrobial activity against Cryptococcus neoformans ATCC 90113 by NCCLS method in presence of 5% human serum; assay type: functional, organism-based
[14] = test system: Mycobacterium intracellulare; test: Antimicrobial activity against Mycobacterium intracellular ATCC 23068 by alamar blue assay in presence of 5% human serum; assay type: functional, organism-based
Candida albicans [15] = test: Antimicrobial activity against Candida albicans ATCC 90028 by NCCLS method in presence of 5% human serum; assay type: functional, organism-based
Vero [16] = test: Cytotoxicity against african green monkey Vero cells after 48 hrs by neutral red assay; assay type: cell-based, Chlorocebus sabaeus; settings: Chlorocebus sabaeus, Vero, 48 h; read-out: IC50
Outline: (§4)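 Cells seeded at 25,000/well, incubated 24 h, then exposed to samples for 48 h. Viable cells measured by Neutral Red uptake. IC50 from logarithmic plots of growth inhibition vs concentration. Doxorubicin positive control, DMSO vehicle control.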

LLC-PK1 = test: Cytotoxicity against pig LLC-PK1 cells after 48 hrs by neutral red assay; assay type: cell-based, Sus scrofa; settings: Sus scrofa, LLC-PK1, 48 h; read-out: IC50; outline: as §4
BT-549 = test: Cytotoxicity against human BT549 cells after 48 hrs by neutral red assay; assay type: functional, cell-based; settings: BT-549, 48 h; outline: as §4
SK-OV-3 = test: Cytotoxicity against human SKOV3 cells after 48 hrs by neutral red assay; assay type: functional, cell-based; settings: SK-OV-3, 48 h; outline: as §4
KB = test: Cytotoxicity against human KB cells after 48 hrs by neutral red assay; assay type: functional, cell-based; outline: as §4
SK-MEL = test: Cytotoxicity against human SK-MEL cells after 48 hrs by neutral red assay; assay type: functional, cell-based; outline: as §4
Vero [17] = test: Cytotoxicity against african green monkey Vero cells; assay type: cell-based; settings: Chlorocebus sabaeus; outline: as §4
[18] = Candida albicans, ATCC 90028, read-out: IC50
[19] = Aspergillus fumigatus, ATCC 90906, read-out: IC50
[20] = Aspergillus fumigatus, ATCC 90906

Row | SMILES | IC50 (Cryptococcus neoformans [1]) | IC50 [2] | IC50 (Staphylococcus aureus [4]) | Ratio IC50 [6] | Ratio IC50 [7] | IC50 (Plasmodium falciparum [9]) | IC50 (Vero [10]) | IC50 (Leishmania donovani) | IC90 (Leishmania donovani) | MIC [2] | Activity (Aspergillus fumigatus [11]) | Activity (Staphylococcus aureus [12]) | MBC [2] | MFC (Candida albicans [5]) | Activity (Cryptococcus neoformans [13]) | Activity [14] | Activity (Candida albicans [15]) | IC50 (Vero [16]) | other results
1 | C[C@H]1N[C@@H](CCCCCCCCCCC2=C[C@@H](CCCCCCCCCC[C@@H]3CC[C@H](O)[C@@H](C)N3)[C@@H]3CCCN3C2)CC[C@H]1O.Cl.Cl | 0.85 µg/mL | 10 µg/mL | 3 µg/mL | >16.4 | >12.5 | 0.38 µg/mL | Non-toxic | 0.7 µg/mL | 1.2 µg/mL |  |  |  |  |  |  |  |  |  | MFC (Cryptococcus neoformans [1]): 2.5 µg/mL; MIC (Cryptococcus neoformans [1]): 1.25 µg/mL; IC50 (Plasmodium falciparum [3]): 0.29 µg/mL; IC50 (Candida albicans [5]; [18]): 7.5 µg/mL; IC50 (Aspergillus fumigatus [8]; [19]): 6.5 µg/mL
2 | C[C@@H]1N[C@H](CCCCCCCCCCC2=C[C@@H](CCCCCCCCCC[C@@H]3CC[C@@H](O)[C@H](C)N3)[C@@H]3CCCN3C2)CC[C@H]1O.Cl.Cl | 2 µg/mL | 9.5 µg/mL | 3 µg/mL | >8.5 | >7.9 | 0.6 µg/mL | Non-toxic |  | 7 µg/mL | 20 µg/mL |  |  |  |  |  |  |  |  | IC50 (Candida albicans [5]): Not Active; IC50 (Aspergillus fumigatus [8]): Not Active
3 | C[C@@H]1N[C@H](CCCCCCCCCCC2=C[C@@H](CCCCCCCCCC[C@@H]3CC[C@@H](O)[C@H](C)N3)[C@@H]3CCCN3C2)CC[C@H]1O |  |  |  |  |  |  |  |  |  |  | Active | Active | inactive | inactive | Active | Active | Active |  | MIC (Candida albicans [5]): inactive; MFC (Aspergillus fumigatus [8]): inactive; MIC (Aspergillus fumigatus [8]): inactive
4 | C[C@H]1N[C@@H](CCCCCCCCCCC2=C[C@@H](CCCCCCCCCC[C@@H]3CC[C@H](O)[C@@H](C)N3)[C@@H]3CCCN3C2)CC[C@H]1O |  |  |  |  |  |  |  |  |  | inactive | Active | Active | inactive | inactive | Active | Active | Active |  | MBC (Staphylococcus aureus [4]): inactive; MIC (Candida albicans [5]): inactive; MFC (Aspergillus fumigatus [8]): inactive
5 | C[C@@H]1CC[C@H]2[C@@H](C)C(=O)O[C@@H]3O[C@@]4(C)CC[C@@H]1[C@]32OO4 [ARTEMISININ] |  |  |  |  |  | 0.016 µg/mL (≈ 0.0567 µM) | Non-toxic |  |  |  |  |  |  |  |  |  |  | > 4.76 µg/mL | IC50 (LLC-PK1): 0.6 µg/mL (≈ 2.13 µM)
6 | CCN(CC)CCCC(C)Nc1ccnc2cc(Cl)ccc12 (centres undefined) [CHLOROQUINE] |  |  |  |  |  |  | Non-toxic |  |  |  |  |  |  |  |  |  |  |  | 
7 | O=C(O)c1cn(C2CC2)c2cc(N3CCNCC3)c(F)cc2c1=O [CIPROFLOXACIN] |  |  |  |  |  |  |  |  |  | 0.63 µg/mL (≈ 1.9 µM) |  |  | inactive |  |  |  |  |  | MBC (Staphylococcus aureus [4]): inactive; MIC (Staphylococcus aureus [4]): 0.3 µg/mL (≈ 0.905 µM)
8 | COc1cccc2c1C(=O)c1c(O)c3c(c(O)c1C2=O)C[C@@](O)(C(=O)CO)C[C@@H]3O[C@H]1C[C@H](N)[C@H](O)[C@H](C)O1 [DOXORUBICIN] |  |  |  |  |  |  |  |  |  |  |  |  |  |  |  |  |  | 3.2 µg/mL (≈ 5.89 µM) | IC50 (BT-549): < 0.55 µg/mL; IC50 (SK-OV-3): < 0.55 µg/mL; IC50 (KB): < 0.55 µg/mL; IC50 (SK-MEL): < 0.55 µg/mL; IC50 (LLC-PK1): < 0.55 µg/mL
9 | C[C@H]1N[C@@H](CCCCCCCCCCC2=C[C@@H](CCCCCCCCCC[C@@H]3CC[C@H](O)[C@@H](C)N3)[C@@H]3CCCN3C2)CC[C@H]1O [ISOPROSOPILOSINE] | 0.4 µg/mL (≈ 0.635 µM) | 1.5 µg/mL (≈ 2.38 µM) | 1 µg/mL (≈ 1.59 µM) | 12 | 22 | 0.083 µg/mL (≈ 0.132 µM) |  | 0.26 µg/mL (≈ 0.413 µM) |  |  |  |  |  |  |  |  |  | 1.8 µg/mL (≈ 2.86 µM) | IC50 (BT-549): 2.5 µg/mL (≈ 3.97 µM); MFC (Cryptococcus neoformans [1]): 0.63 µg/mL (≈ 1 µM); MIC (Cryptococcus neoformans [1]): 0.63 µg/mL (≈ 1 µM); IC50 (SK-OV-3): < 1.1 µg/mL; IC50 (Plasmodium falciparum [3]): 0.15 µg/mL (≈ 0.238 µM); MIC (Staphylococcus aureus [4]): 2.5 µg/mL (≈ 3.97 µM); IC50 (Candida albicans [5]): Not Active; IC50 (KB): 2.2 µg/mL (≈ 3.49 µM); MFC (Aspergillus fumigatus [8]; [20]): 2.5 µg/mL (≈ 3.97 µM); MIC (Aspergillus fumigatus [8]; [20]): 0.16 µg/mL (≈ 0.254 µM); IC50 (Aspergillus fumigatus [8]; [19]): 0.1 µg/mL (≈ 0.159 µM); IC50 (SK-MEL): < 1.1 µg/mL; IC50 (Vero [17]): 1.8 µg/mL (≈ 2.86 µM)
10 | C[C@H]1N[C@@H](CCCCCCCCCCC2=C[C@@H](CCCCCCCCCC[C@H]3CC[C@@H](O)[C@@H](C)N3)[C@@H]3CCCN3C2)CC[C@H]1O [JULIPROSOPINE] | 1.5 µg/mL (≈ 2.38 µM) | 6 µg/mL (≈ 9.52 µM) | 3.5 µg/mL (≈ 5.56 µM) | 13 | 23 | 0.22 µg/mL (≈ 0.349 µM) |  | 0.75 µg/mL (≈ 1.19 µM) |  |  | Active | Active |  | inactive | Active | Active | Active | 5 µg/mL (≈ 7.94 µM) | IC50 (SK-OV-3): 4.7 µg/mL (≈ 7.46 µM); IC50 (Plasmodium falciparum [3]): 0.38 µg/mL (≈ 0.603 µM); MBC (Staphylococcus aureus [4]): inactive; IC50 (Candida albicans [5]): Not Active; MIC (Candida albicans [5]): inactive; IC50 (KB): 6.2 µg/mL (≈ 9.84 µM); MFC (Aspergillus fumigatus [8]; [20]): 1.25 µg/mL (≈ 1.98 µM); MIC (Aspergillus fumigatus [8]; [20]): 1.25 µg/mL (≈ 1.98 µM); IC50 (Aspergillus fumigatus [8]; [19]): 0.9 µg/mL (≈ 1.43 µM); IC50 (SK-MEL): 2.4 µg/mL (≈ 3.81 µM); IC50 (Vero [17]): 5 µg/mL (≈ 7.94 µM)
11 | N=C(N)c1ccc(OCCCCCOc2ccc(C(=N)N)cc2)cc1 [PENTAMIDINE] |  |  |  |  |  |  |  | 0.5 µg/mL (≈ 1.47 µM) | 2 µg/mL (≈ 5.87 µM) |  |  |  |  |  |  |  |  |  | 
12 | C[C@@H]1N[C@H](CCCCCCCCCCc2cc(CCCCCCCCCC[C@@H]3CC[C@@H](O)[C@H](C)N3)c3[n+](c2)CCC3)CC[C@H]1O.[Cl-] [PROSOPILOSIDINE DIHYDROCHLORIDE] | 1.5 µg/mL | 3.5 µg/mL | 1.5 µg/mL | >17.6 | >11.1 | 0.43 µg/mL | Non-toxic | 2.8 µg/mL | 8 µg/mL | 10 µg/mL | Active | Active | inactive | inactive | Active | Active | Active |  | MFC (Cryptococcus neoformans [1]): 2.5 µg/mL; MIC (Cryptococcus neoformans [1]): 2.5 µg/mL; MIC (Staphylococcus aureus [4]): 2.5 µg/mL; MIC (Candida albicans [5]; Candida albicans, ATCC 90028): 20 µg/mL; IC50 (Candida albicans [5]; [18]): 15 µg/mL; IC50 (Aspergillus fumigatus [8]): Not Active; MFC (Aspergillus fumigatus [8]): inactive; MIC (Aspergillus fumigatus [8]): inactive

Source: ChEMBL document CHEMBL1151806, “Indolizidine, antiinfective and antiparasitic compounds from Prosopis glandulosa var. glandulosa” (J Nat Prod, 2009)
